# Sampled rows, rich in hits. Any-hit rate of the full collection: about 1.9%.
# MBD2 inh – inhibitors of human MBD2 binding to methylated oligonucleotide | Q9UBB5 | TR-FRET | inhibition, % at 4.4 µM | 0.31% of 370,000 active; in the data active = inhibition above about 13%
# UHRF1 MBD2 ctr – human UHRF1 methylated DNA binding inhibitors; Q96T88; UHRF1 binding to methylated oligo, TR-FRET; inhibition, % at 4.4 µM; 0.75% of 370,000 active; AID 687016; in the data active = inhibition above about 21%;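 also: UHRF1 SRA domain binding a hemimethylated CpG hairpin DNA probe; 0% = median of test compound wells and 100% = reference inhibitor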
# Target sequence (Q96T88 whole entry, looked up, the tested form may be a part): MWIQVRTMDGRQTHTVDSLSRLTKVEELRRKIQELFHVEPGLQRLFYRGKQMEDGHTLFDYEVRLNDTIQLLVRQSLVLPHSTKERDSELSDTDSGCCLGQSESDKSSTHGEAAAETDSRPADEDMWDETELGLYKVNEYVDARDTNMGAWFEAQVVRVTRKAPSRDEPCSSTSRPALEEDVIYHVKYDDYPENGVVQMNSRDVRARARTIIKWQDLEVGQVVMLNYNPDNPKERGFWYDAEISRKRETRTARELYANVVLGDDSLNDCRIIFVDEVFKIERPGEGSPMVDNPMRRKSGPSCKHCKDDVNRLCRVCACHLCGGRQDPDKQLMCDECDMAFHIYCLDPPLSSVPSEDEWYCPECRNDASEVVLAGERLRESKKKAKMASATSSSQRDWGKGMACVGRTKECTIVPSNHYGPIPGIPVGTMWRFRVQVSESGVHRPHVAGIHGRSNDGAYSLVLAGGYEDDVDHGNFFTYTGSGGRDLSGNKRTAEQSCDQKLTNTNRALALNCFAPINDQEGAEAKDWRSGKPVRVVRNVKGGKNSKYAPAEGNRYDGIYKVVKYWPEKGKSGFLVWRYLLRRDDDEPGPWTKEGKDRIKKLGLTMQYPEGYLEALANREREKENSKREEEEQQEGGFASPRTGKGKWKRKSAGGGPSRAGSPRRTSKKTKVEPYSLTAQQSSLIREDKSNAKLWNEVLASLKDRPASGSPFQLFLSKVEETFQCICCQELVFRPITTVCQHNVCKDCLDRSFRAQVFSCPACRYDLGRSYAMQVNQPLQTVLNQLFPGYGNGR
# LEDGF integ inh – blocks HIV-1 LEDGF/p75-dependent DNA integration | TR-FRET IN-LEDGF/p75 DNA integration, Eu/Cy5 | inhibition, % at 3.7 µM | 0.64% of 370,000 active | AID 743269;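 active = inhibition above the screen-wide mean plus 3 SD, cut at about 13% in these data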;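 also: signal is the Cy5 over europium emission ratio at 671 and 618 nm; 0% = plate median of compound wells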
# Rin1-Abl PPI inh – blocks binding of human Rin1 to Abl; P00519+Q13671; TR-FRET Rin1/Abl binding, biochemical; inhibition, % at 7.35 µM; 0.4% of 360,000 active; AID 588664; in the data active = inhibition above about 5%, passing the limit was not always enough
# TDP2 inh – TDP2 (human) inhibition, absorbance primary screen | recombinant TDP2, T5PNP hydrolysis, p-nitrophenol absorbance 415 nm | 0.34% of 370,000 active | inhibition, % at 12.8 µM;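 active = inhibition above the mean of all tested compounds plus 3 SD, set per campaign, cut at about 25% in these data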;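 also: 0% = DMSO with enzyme and 100% = buffer with substrate but no TDP2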
#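 System: recombinant human TDP2 / Amount: 120 nM TDP2 per well / Also added: 5 mM T5PNP chromogenic substrate / Doses: 12.8 µM single point, 1% DMSO / Incubation: 2 h at 37 °C / Detection: p-Nitrophenol epi absorbance / Evaluation: % inhibition relative to enzyme-containing and enzyme-free wells / Repeats: singlicate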
# Rin1-Abl confirm – Rin1-Abl interaction inhibition confirmation; shares compounds with Rin1-Abl PPI inh; TR-FRET Rin1-Abl binding, purified proteins; inhibition, % at 7.35 µM; 49% of 1,300 active; AID 602124
# GFP quench – counter-screen for Rin1-Abl inhibitors: GFP fluorescence quenchers | shares compounds with Rin1-Abl PPI inh | inhibitors/quenchers counterscreen | inhibition, % at 6.75 µM | 8.5% of 1,300 active | AID 602125;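 also: ABL1-eGFP fusion protein alone without its partner RIN1-SBP; 0% = protein with vehicle and 100% = wells lacking protein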
# * hit, by the source's call; / = not tested or not shown. Rule as the data show it, unless noted: active = inhibition above about 6.5%; inactive = the rest.
SMILES,MBD2 inh,UHRF1 MBD2 ctr,LEDGF integ inh,Rin1-Abl PPI inh,TDP2 inh,Rin1-Abl confirm,GFP quench
O=C(Cc1ccccc1)Nc1nnc(-c2cccs2)s1,8,3,0,9.4*,-6,5,0
Cc1ccnc(NC(c2ccccc2O)c2oc(CO)cc(=O)c2O)c1 (configuration not stated),1,1,-2,27*,1,9.8*,2
O=C(Nc1nnc(-c2ccc(F)cc2)s1)C1CCN(S(=O)(=O)c2ccc(Cl)cc2)CC1,2,1,-2,-2,14,/,/
Oc1ccc2ccccc2c1C=Nn1c(-c2n[nH]c3c2CCC3)n[nH]c1=S,-7,-4,1,/,1,/,/
CCN(CC)c1ccc(NC(=O)Nc2ccc(C(C)=O)cc2)cc1,-6,-9,-1,-1,9,/,/
CCCCCCn1c(C(C)O)nc2ccccc21 (configuration not stated),2,1,0,21*,-8,1,-1
CCCCCn1nnnc1C1c2ccccc2OCC(=O)N1Cc1ccco1 (configuration not stated),2,3,4,/,-11,/,/
COc1ccc(-c2nc(-c3ccccn3)ncc2S(C)(=O)=O)cc1,3,-1,4,0,12,/,/
COc1ccc(S(=O)(=O)N2CCC(c3nc4ccccc4o3)CC2)c(OC)c1,-2,3,-2,/,-9,/,/
Cc1ccc(C(=O)NCC(=O)OCc2nc3sc(C)c(C)c3c(=O)[nH]2)cc1,-2,2,-2,/,-6,/,/
C[C@H](CO)N1C[C@H](C)[C@@H](CN(C)Cc2ccc(-c3ccccc3)cc2)Oc2c(NS(=O)(=O)c3cn(C)cn3)cccc2C1=O,-2,-1,-1,36*,2,29*,-2
CCc1ccc(OCCNC(=O)c2ccccc2SCc2ccccc2)cc1,-5,-2,-3,1,-2,/,/
Cc1ccc(C(=O)C(C)N2C(=O)NC(C)(c3ccccc3)C2=O)cc1 (configuration not stated),-5,-1,3,7.1*,-10,-1,1
Cc1nc(SCC(=O)N2CC(C)OC(C)C2)nc(C)c1C (configuration not stated),1,2,3,8.3*,-7,9.5*,0
Cc1nn(CC(=O)NCc2cccc(F)c2)c(=O)c2cccn12,1,3,3,8.6*,0,-4,-5
CC(CCN1CCC(C(O)(c2ccccc2)c2ccccc2)CC1)Oc1ccc(OC(F)(F)F)cc1 (configuration not stated),-3,0,-2,/,-10,/,/
CCCCOc1ccc(C(=O)N2CCN(CC(=O)Nc3ccc(C)cc3)CC2)cc1OC,-3,3,4,8.6*,-6,11*,-1
CCOC(=O)[C@]12CCCC=C1N(CCCOC)C(=O)[C@@H]2CC(=O)N1CCCCC1,4,0,-3,/,3,/,/
O=S(=O)(Nc1ccncc1)c1cc(Cl)ccc1Cl,-2,0,-1,-1,1,/,/
COc1c2c(cc3c1c(=O)c1ccccc1n3C)OCO2,-10,-7,0,/,0,/,/
CC1CCN(C(=O)c2ccc(S(=O)(=O)N3CCCCCC3)cc2)CC1,-4,-2,2,1,11,/,/
CCOC(=O)C1CCCN(CC(O)COCc2ccc3c(c2)OCO3)C1 (configuration not stated),5,2,6,6.4*,-7,-1,0
CC(C)(C)[C@@H]1C=C(C(=O)N2CCN(Cc3ccccc3)CC2)O[C@H](OCc2ccc(CO)cc2)C1,-2,3,0,5,-16,/,/
COCCn1cnnc1SCC(=O)Nc1sc2c(c1C#N)CCC2,1,-2,6,0,5,/,/
COc1ccc(CCC(=O)NCCc2nc3ccccc3[nH]2)cc1,2,0,8,6.0*,-6,-2,-1
SMILES,MBD2 inh,UHRF1 MBD2 ctr,LEDGF integ inh,Rin1-Abl PPI inh,TDP2 inh,Rin1-Abl confirm,GFP quench
Nc1nccnc1C(=O)OCC(=O)NNC(=O)c1ccccc1,-5,-2,2,8.2*,0,0,2
O=c1cc(CO)oc(CN2CCN(CCO)CC2)c1O,2,3,-1,6.5*,-4,-2,1
Cc1ccc(-n2c(COc3ccccc3)nnc2SCC(=O)Nc2ccc3c(c2)OCO3)cc1,-1,-1,1,/,-2,/,/
COc1ccc(CC(=O)Oc2ccc(C)cc2C)cc1,0,3,-2,0,-10,/,/
CCOC(=O)c1ccc(NC(=O)N2CCN(c3ccccc3OC)CC2)cc1,2,10,0,9.4*,5,16*,0
O=C(O)c1ccc(-c2ncc[nH]2)cc1,4,0,-4,9.3*,-11,1,0
CS(=O)(=O)c1ccc(C(=O)N(Cc2ccccc2)c2ccccc2)cc1,3,2,-2,4,-2,/,/
COC(=O)[C@]12C[C@H](CC(=O)N3CCN(C(=O)c4ccco4)CC3)C(=O)N(Cc3ccco3)C1=C[C@H](C1CCCC1)O[C@@H]2C,-3,1,0,/,4,/,/
Cc1ccc(NC(=O)CSc2nc3c(c(=O)n(C)c(=O)n3C)n2C)cc1,-3,1,-3,6.8*,8,0,-4
CCOc1ccc(-n2c(SCC(=O)Nc3ccc4cn[nH]c4c3)nnc2-c2ccc(C(C)(C)C)cc2)cc1,-1,0,-1,/,4,/,/
CS/C(=N\S(=O)(=O)c1cccs1)Nc1ccc(F)c(Cl)c1,4,2,-3,5.0*,5,-3,1
CCN(CC)C(=O)CC[C@@H]1CC[C@]2(CCCN(Cc3ccccn3)C2)O1,-8,-3,7,/,-2,/,/
CN1CC2(C)OC(=O)C(Cl)=C2CC1c1ccccc1 (configuration not stated),1,-1,-4,6.2*,-3,0,-2
Cc1ccc(NC(=O)CN2CCCCCC2)c(Br)c1,2,5,-2,10*,-2,-3,-1
Cc1noc(C)c1NC(=O)NC(c1ccccc1)c1ccccc1,6,-1,1,6.3*,-15,1,0
O=C(CCSc1nnc(-c2ccc(O)cc2)o1)N1CCOCC1,5,4,-2,15*,4,16*,-1
Cc1cc(C)cc(NC(=O)N2CCNC(=O)C2CC(=O)Nc2cc(Cl)ccc2Cl)c1 (configuration not stated),1,-1,3,10*,5,8.0*,1
Cc1c(Cl)cccc1NC(=O)c1cc(S(=O)(=O)N2CCOCC2)cn1C,-2,-1,0,8.4*,-6,-1,-1

# Screens from PubChem BioAssay.
